In ChEMBL document CHEMBL1131531, “cycloSal-2',3'-dideoxy-2',3'-didehydrothymidine monophosphate (cycloSal-d4TMP): synthesis and antiviral evaluation of a new d4TMP delivery system” (J Med Chem, 1998):

How the values were obtained:
[1] = tested on: CCRF-CEM; test: The cytotoxicity was measured on wild type CEM/O cells.; format: functional; conditions: Homo sapiens
[2] = Half-life period was measured in 30 mM sodium borate buffer at pH 8.9 at 37 degree C; format: ADME
[3] = tested on: CCRF-CEM; test: (§1) Antiviral activity was measured on HIV-2 in mutant thymidine kinase-deficient CEM/TK- cells; format: functional, cell-based; conditions: Homo sapiens
[4] = tested on: CCRF-CEM; test: Antiviral activity was measured on HIV-2 in wild-type CEM/O cells; format: functional, cell-based, Homo sapiens
[5] = Partition coefficient was measured.; format: ADME; conditions: octanol/water
Outline: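 Compound dissolved in 1-octanol and mixed with equal volume of phosphate buffer (10 mmol, pH 6.8). Vortexed 10 min, phases separated by centrifugation. Each phase analysed by reversed-phase HPLC (UV 265 nm). Pa taken as the quotient of peak areas.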

[6] = Half-life period was measured in RPMI-1640 culture medium at 37 degree C with 10% heat-inactivated fetal calf serum..; format: ADME; conditions: cattle
[7] = Half-life period was measured in 30 mM sodium phosphate buffer at pH 7.3 at 37 degree C; format: ADME
[8] = Half-life period was measured in 30 mM TRIS buffer at pH 6.9 at 37 degree C; format: ADME
[9] = tested on: CCRF-CEM; test: Antiviral activity was measured on HIV-1 in wild-type CEM/O cells; format: functional, cell-based, Homo sapiens
[10] = Half-life period was measured in RPMI-1640 culture medium at 37 degree C without FCS.; format: ADME; conditions: RPMI-1640 culture medium without FCS
[11] = tested on: CCRF-CEM; test: as §1; format: functional, cell-based; conditions: Homo sapiens; remark: listed apart in the source
Outline: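 CEM/O or TK-deficient CEM/TK- cells at 4 × 10⁵ cells/mL infected with HIV-1 (HTLV-IIIB) or HIV-2 (LAV 2) at ~100 CCID50/mL. Infected suspension mixed 1:1 with serial compound dilutions. Giant cell formation scored microscopically after 4 days.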

[12] = tested on: MT4; test: Antiviral activity was measured on HIV-2 in MT-4 cells; format: functional, cell-based; conditions: Homo sapiens
[13] = tested on: MT4; test: Antiviral activity was measured on HIV-1 in MT-4 cells; format: functional, cell-based; conditions: Homo sapiens
[14] = tested on: CCRF-CEM; test: The cytotoxicity was measured on wild type CEM/O cells for R configuration; format: functional; conditions: Homo sapiens
[15] = tested on: CCRF-CEM; test: Antiviral activity was measured on HIV-2 in wild-type CEM/O cells for R configuration; format: functional, cell-based; conditions: Homo sapiens
[16] = tested on: CCRF-CEM; test: The cytotoxicity was measured on wild type CEM/O cells for S configuration; format: functional; conditions: Homo sapiens
[17] = tested on: CCRF-CEM; test: Antiviral activity was measured on HIV-1 in wild-type CEM/O cells for R configuration; format: functional, cell-based; conditions: Homo sapiens
[18] = tested on: CCRF-CEM; test: Antiviral activity was measured on HIV-1 in wild-type CEM/O cells for S configuration; format: functional, cell-based; conditions: Homo sapiens
[19] = tested on: CCRF-CEM; test: Antiviral activity was measured on HIV-2 in mutant thymidine kinase-deficient CEM/TK- cells for S configuration; format: functional, cell-based; conditions: Homo sapiens
[20] = tested on: CCRF-CEM; test: Antiviral activity was measured on HIV-2 in mutant thymidine kinase-deficient CEM/TK- cells for R configuration; format: functional, cell-based; conditions: Homo sapiens
[21] = tested on: CCRF-CEM; test: Antiviral activity was measured on HIV-2 in wild-type CEM/O cells for S configuration; format: functional, cell-based; conditions: Homo sapiens
[22] = tested on: MT4; test: Antiviral activity was measured on HIV-2 in MT-4 cells for R configuration; format: functional, cell-based; conditions: Homo sapiens
[23] = tested on: MT4; test: Antiviral activity was measured on HIV-1 in MT-4 cells for R configuration; format: functional, cell-based; conditions: Homo sapiens
[24] = tested on: CCRF-CEM; test: The cytotoxicity was measured on wild type CEM/O cells; format: functional; conditions: Homo sapiens

Structure (SMILES): COc1ccc2c(c1)COP(=O)(OC[C@@H]1C=C[C@H](n3cc(C)c(=O)[nH]c3=O)O1)O2 (stereo partly specified)
- CC50 [1]: 39000 nM
- half-life [2]: 1.07 h
- EC50 [3]: 800 nM
- EC50 ([4]; Homo sapiens, CCRF-CEM): 700 nM
- Pa [5]: 2.3
- half-life [6]: 4.3 h
- half-life [7]: 7.2 h
- half-life [8]: 28.3 h
- EC50 ([9]; Homo sapiens, CCRF-CEM): 180 nM
- half-life [10]: 7.2 h

Structure (SMILES): Cc1ccc2c(c1)COP(=O)(OC[C@@H]1C=C[C@H](n3cc(C)c(=O)[nH]c3=O)O1)O2 (stereo partly specified)
- Pa [5]: 5.4

Structure (SMILES): Cc1cn(C2C=CC(COP3(=O)OCc4cc(Cl)ccc4O3)O2)c(=O)[nH]c1=O (stereo unspecified)
- CC50 [1]: 49000 nM
- EC50 ([4]; Homo sapiens, CCRF-CEM): 1400 nM
- EC50 [11]: 2670 nM
- Pa [5]: 7.6
- EC50 [12]: 38 nM
- EC50 [13]: 31 nM

Structure (SMILES): Cc1cc(C)c2c(c1)COP(=O)(OCC1C=CC(n3cc(C)c(=O)[nH]c3=O)O1)O2 (stereo unspecified)
- Pa [5]: 15.3

Structure (SMILES): COc1ccc(O)c(CO)c1
- CC50 [1]: 158000 nM
- EC50 ([4]; Homo sapiens, CCRF-CEM): > 250000 nM
- EC50 ([9]; Homo sapiens, CCRF-CEM): > 250000 nM

Structure (SMILES): Cc1cccc(CO)c1O
- CC50 [1]: > 250000 nM
- EC50 ([4]; Homo sapiens, CCRF-CEM): > 250000 nM
- EC50 ([9]; Homo sapiens, CCRF-CEM): > 250000 nM

Structure (SMILES): COc1cccc2c1OP(=O)(OCC1C=CC(n3cc(C)c(=O)[nH]c3=O)O1)OC2 (stereo unspecified)
- CC50 [1]: 35000 nM
- CC50 [14]: 38000 nM
- half-life [2]: 0.4 h
- EC50 [3]: 170 nM
- EC50 ([4]; Homo sapiens, CCRF-CEM): 420 nM
- EC50 [15]: 170 nM
- CC50 [16]: 84000 nM
- EC50 [17]: 140 nM
- EC50 [18]: 470 nM
- EC50 [19]: 9670 nM
- Pa [5]: 1.4
- EC50 [20]: 120 nM
- EC50 [21]: 1030 nM
- half-life [6]: 2 h
- half-life [7]: 1.4 h
- half-life [8]: 9.5 h
- EC50 ([9]; Homo sapiens, CCRF-CEM): 170 nM
- half-life [10]: 3.2 h

Structure (SMILES): Cc1cn([C@H]2C=C[C@@H](COP3(=O)OCc4cc([N+](=O)[O-])ccc4O3)O2)c(=O)[nH]c1=O (stereo partly specified)
- CC50 [1]: 75000 nM
- EC50 ([4]; Homo sapiens, CCRF-CEM): 400 nM
- EC50 [11]: 40000 nM
- Pa [5]: 1.5
- EC50 ([9]; Homo sapiens, CCRF-CEM): 290 nM

Structure (SMILES): Cc1cn([C@H]2C=C[C@@H](COP3(=O)OCc4ccccc4O3)O2)c(=O)[nH]c1=O (stereo partly specified)
- Pa [5]: 1.9

Structure (SMILES): Cc1cccc2c1OP(=O)(OC[C@@H]1C=C[C@H](n3cc(C)c(=O)[nH]c3=O)O1)OC2 (stereo partly specified)
- CC50 [1]: 21000 nM
- CC50 [14]: 11000 nM
- half-life [2]: 1.5 h
- EC50 [3]: 93 nM
- EC50 ([4]; Homo sapiens, CCRF-CEM): 120 nM
- EC50 [22]: 11 nM
- EC50 [15]: 67 nM
- CC50 [16]: 76000 nM
- EC50 [17]: 80 nM
- EC50 [18]: 420 nM
- EC50 [19]: 700 nM
- Pa [5]: 5.1
- EC50 [20]: 63 nM
- EC50 [12]: 33 nM
- EC50 [21]: 1100 nM
- EC50 [13]: 28 nM
- half-life [6]: 9.1 h
- half-life [7]: 10.2 h
- half-life [8]: 68.5 h
- EC50 ([9]; Homo sapiens, CCRF-CEM): 87 nM
- EC50 [23]: 12 nM
- half-life [10]: 16 h

Structure (SMILES): OCc1ccccc1O [SALICYL ALCOHOL]
- CC50 [1]: > 250000 nM
- EC50 ([4]; Homo sapiens, CCRF-CEM): > 250000 nM
- EC50 ([9]; Homo sapiens, CCRF-CEM): > 250000 nM

Structure (SMILES): Cc1cn([C@H]2C=C[C@@H](CO)O2)c(=O)[nH]c1=O [STAVUDINE]
- CC50 [1]: 56000 nM
- EC50 [3]: 15000 nM
- EC50 ([4]; Homo sapiens, CCRF-CEM): 260 nM
- EC50 ([4]; ccrf-cem): 260 nM
- CC50 [24]: 56000 nM
- Pa [5]: 0.15
- EC50 [12]: 22 nM
- EC50 [13]: 18 nM
- EC50 ([9]; Homo sapiens, CCRF-CEM): 180 nM
- EC50 ([9]; ccrf-cem): 180 nM

Structure (SMILES): Cc1cn([C@H]2C[C@H](N=[N+]=[N-])[C@@H](CO)O2)c(=O)[nH]c1=O [ZIDOVUDINE]
- CC50 [1]: > 100000 nM
- EC50 [3]: > 100000 nM
- EC50 ([9]; Homo sapiens, CCRF-CEM): 7 nM
